Rev-erbA mod = Rev-erb alpha (human) modulation. P20393. Rev-erbα–FITC-DNA binding, fluorescence polarization, 90 min. activity, % at 10 µM. 370,000 compounds, 0.79% hits;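 active = activity above about 14%, limit read from the data; passing the limit was not always enough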;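 note: 0% = DMSO wells with 35 nM protein and 100% = DMSO wells with 750 nM protein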
MC4R ag barr = agonists of human melanocortin 4 receptor (MC4R) beta-arrestin | 360,000 compounds, 0.98% hits | activation, % at 8.9 µM | P32245 | U2OS MC4R beta-arrestin complementation, luminescence; percent of melanotan II response, DMSO zero;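 active = activation above a per-plate cutoff, the mean activation of sample wells on that plate plus 3 SD, cut at about 8% in these data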
NTR1 ag = agonists of human neurotensin receptor NTR1 | NTR1-U2OS beta-arrestin-GFP spot imaging, agonist mode | activation, % at 20 µM | 330,000 compounds, 0.17% hits | AID 493036;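 active = activation at or above 40% of the spot to cytoplasm intensity ratio, with at least 20 cells analyzed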;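 note: 0% = DMSO without peptide and 100% = 100 nM NTR1 peptide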
Target sequence (P30989 whole entry, looked up): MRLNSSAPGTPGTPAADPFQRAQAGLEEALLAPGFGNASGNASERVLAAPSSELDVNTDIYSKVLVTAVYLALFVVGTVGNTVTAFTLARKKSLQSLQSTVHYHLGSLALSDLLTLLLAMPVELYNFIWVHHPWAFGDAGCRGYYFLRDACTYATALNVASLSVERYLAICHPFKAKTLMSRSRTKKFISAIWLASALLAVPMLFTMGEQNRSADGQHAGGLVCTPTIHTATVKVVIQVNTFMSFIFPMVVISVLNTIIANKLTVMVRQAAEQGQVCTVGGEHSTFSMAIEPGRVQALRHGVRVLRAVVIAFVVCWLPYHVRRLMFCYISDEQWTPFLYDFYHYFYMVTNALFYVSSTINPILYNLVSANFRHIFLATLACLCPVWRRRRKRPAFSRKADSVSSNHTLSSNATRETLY
MC4R antag cAMP = antagonists of human melanocortin 4 receptor (MC4R). AID 540295. P32245. inhibition, % at 6.5 µM. MC4R-expressing cells, MTII-stimulated cAMP, LANCE TR-FRET. 360,000 compounds, 0.48% hits;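 active = inhibition above its plate's cutoff, the mean of tested wells on that plate plus 3 SD, cut at about 29% in these data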;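 note: 0% = Melanotan II alone and 100% = Melanotan II plus saturating MCL0020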
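Assay system: human MC4R-expressing U2OS cells; reagent: Melanotan II stimulation of cells; dosing: 6.5 µM single dose; timing: compound 30 min, challenge 1 h, detection 1 h; signal: TR-FRET cAMP assay; replicates: one well per compound, no replicates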
PG9 Ab binder = PG9 antibody binding by small molecule; inhibition, % at 6.7 µM; TR-FRET gp120-PG9 antibody binding; 360,000 compounds, 0.43% hits; AID 624416; in the data active = inhibition above about 8.5%
U2OS cAMP counter = nonselective cAMP signaling inhibitor, MC4R antagonist counter-screen; parental U2OS, forskolin cAMP, LANCE TR-FRET; shares compounds with MC4R antag cAMP; 1,600 compounds, 26% hits; AID 602193; inhibition, % at 6.5 µM;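 active = mean inhibition over triplicates above the low-control well mean plus 3 SD, set per campaign, cut at about 13% in these data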;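 note: signal is single emission at 671 nm which falls as cellular cAMP rises; 0% = forskolin-stimulated wells and 100% = buffer without forskolin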
MC4R antag conf = human MC4R cAMP antagonism confirmation. shares compounds with MC4R antag cAMP. MC4R-expressing cells, MTII-stimulated cAMP, TR-FRET. inhibition, % at 6.5 µM. 1,600 compounds, 27% hits; in the data active = inhibition above about 29%;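 note: 0% = agonist stimulated wells alone and 100% = agonist stimulated wells plus saturating reference antagonist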
* marks the source's active call; other numbers are inactive results; nt = no result given. This is a sample that favours compounds with a hit; in the whole collection about 2.5% have one here.

SMILES | Rev-erbA mod | MC4R ag barr | NTR1 ag | MC4R antag cAMP | PG9 Ab binder | U2OS cAMP counter | MC4R antag conf
O=C(OCC(=O)N1CCCC1=O)c1nc(Cl)c(Cl)c(Cl)c1Cl | -16 | -4 | 25 | 29* | -3 | 23* | 47*
CCC(CC)C(=O)N(C)c1c(C)nc2c(OCCOc3ccc(F)cc3)cccn12 | 0 | 2 | nt | 30* | 0 | -1 | 2
CC(=O)Nc1nnc(SCc2ccc(F)cc2)s1 | -2 | 0 | 0 | 15 | -1 | nt | nt
COc1ccc(-n2c(=S)[nH]c3sc(-c4ccccc4)cc3c2=O)c(OC)c1 | -5 | -4 | 0 | 33* | 9 | 15* | 15
Clc1ccc(OCCCCCN2CCCC2)c(Br)c1 | 2 | -2 | -1 | 30* | 0 | 1 | -11
CCn1cc(C(=O)OCC(=O)Nc2c(C)n(C)n(-c3ccccc3)c2=O)c(=O)c2ccc(C)nc21 | nt | -3 | 2 | 0 | nt | nt | nt
CCOc1ccccc1OCC(=O)Oc1ccc(C)c(C)c1 | 1 | 3 | 0 | 29* | -3 | 4 | 3
O=C(O)C1C2CCC(C2)C1C(=O)Nc1cccc([N+](=O)[O-])c1 (stereo unspecified) | -1 | -2 | nt | 29* | -2 | -8 | -20
CCOC(=O)Cn1nnnc1CN(Cc1ccccc1)Cc1cc2cc(CC)ccc2[nH]c1=O | 1 | 3 | 8 | 30* | -1 | 3 | 0
CCOC(=O)c1cnc2ccc(OCC)cc2c1N(C)Cc1ccccc1 | 7 | 3 | 12 | 30* | -2 | 0 | 31*
C[C@H]1[C@H](NC(=O)c2ccc(Cl)cc2)CC[C@@]23CCCN2C(=O)CCC[C@@H]13 | -5 | nt | nt | nt | nt | nt | nt
CCOC(=O)CSc1nnc(-c2ccc(NS(=O)(=O)c3ccc(C)cc3)cc2)o1 | 2 | -1 | 14 | 38* | 0 | 5 | 22
COc1ccc(C(C(=O)N(C)C2CCCC2)N(Cc2ccc(F)cc2)C(=O)c2cc(C)[nH]n2)cc1OC (stereo unspecified) | 5 | nt | nt | nt | nt | nt | nt
CCOc1cccc2cc(C(=O)NCc3ccc(C)cc3)c(=N)oc12 | -4 | -2 | 24 | 13 | 6 | nt | nt
COc1ccc(/C=C/C(=O)OCC(=O)Nc2ccc(N3CCOCC3)cc2)cc1 | -11 | 5 | 3 | -2 | -2 | nt | nt
O=C(COC(=O)C(Cc1ccccc1)NC(=O)c1cccs1)NCc1ccccc1 (stereo unspecified) | -1 | 2 | 1 | 30* | -1 | 8 | 21
C[C@H]1[C@H](NC(=O)c2cccc(Cl)c2)CC[C@@]23CCCN2C(=O)CCC[C@@H]13 | 5 | nt | nt | nt | nt | nt | nt
CCCN(CCC)S(=O)(=O)c1ccc(Cl)c([N+](=O)[O-])c1 | 2 | -4 | -2 | 41* | -1 | 31* | 50*
CCCCCOc1ccc(/C(C)=N/NC2=NCCN2)cc1 | -2 | 5 | 1 | 9 | 0 | nt | nt
CC(OP(=O)(O)C(NC(=O)[C@H](Cc1ccc(O)cc1)NC(=O)OC(C)(C)C)C(C)C)C(=O)O (stereo partly specified) | 2 | nt | nt | nt | nt | nt | nt
Cc1nc(NC(=O)c2ccc(Br)o2)ccc1Br | 1 | -1 | 0 | -4 | -3 | nt | nt
Cc1oc2c(c(=O)c1C)C(=O)CC(c1ccccc1)C2 (stereo unspecified) | 0 | -2 | 2 | 1 | 1 | nt | nt
O=C(Nc1nc(-c2ccc(Cl)cc2Cl)cs1)c1ccc(OCC2CCCO2)cc1 (stereo unspecified) | -1 | -2 | 0 | 3 | 1 | nt | nt
COC(=O)[C@H]1C[C@@]2(N3CCCCC3)c3ccccc3N(S(=O)(=O)c3ccccc3)[C@H]2N1 | -7 | nt | nt | nt | nt | nt | nt
CCn1c(=O)n(CC(=O)N2CCOCC2)c(=O)c2ccccc21 | 2 | nt | nt | nt | nt | nt | nt
Cc1ccc(NC(=O)C2=C(c3ccccc3)S(=O)(=O)CCS2(=O)=O)cc1 | 5 | 0 | 22 | 61* | 0 | 50* | 44*
CCn1cc(CCC(=O)NCc2cccc(OC)c2OC)c2ccccc21 | 3 | 1 | 1 | 31* | 0 | 0 | 4
